Calls of active or inactive are those of the source. No cut-off for these calls is given here. Square brackets hold non-standard residues; d marks the D form. Peptide text beside a SMILES is read from it.
What was measured:
Melanocortin receptor 4 [1] = molecular target: T1, Melanocortin receptor 4 (Homo sapiens, UniProt P32245); test: Inverse agonist activity at human melanocortin receptor 4 expressed in HEK293 cells assessed as inhibition of basal cAMP accumulation incubated for 2 hrs by cAMP Alpha-screen assay; assay type: functional, cell-based
T1 sequence (P32245 whole entry): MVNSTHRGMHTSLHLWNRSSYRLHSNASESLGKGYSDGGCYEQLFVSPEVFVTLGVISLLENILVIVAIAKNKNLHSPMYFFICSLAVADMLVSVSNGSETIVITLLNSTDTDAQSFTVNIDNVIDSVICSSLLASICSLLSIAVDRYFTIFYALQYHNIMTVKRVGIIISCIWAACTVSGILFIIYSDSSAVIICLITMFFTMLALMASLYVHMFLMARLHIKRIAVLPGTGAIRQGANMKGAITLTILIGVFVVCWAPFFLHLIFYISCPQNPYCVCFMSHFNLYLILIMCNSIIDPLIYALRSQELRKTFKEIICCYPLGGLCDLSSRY
How it was run: (§1)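 AlphaScreen cAMP assay in stably transfected HEK293 cells, with 10,000 cells/well in IBMX-containing HBSS/HEPES buffer pH 7.4. Peptide alone, up to 100 μM, 2 h at room temperature in the dark, then 2 h lysis/detection. Inverse agonism taken as percent decrease of cAMP from basal, relative to maximal NDP-MSH signal, at 100 μM. Duplicates, three independent experiments.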

[2] = molecular target: Melanocortin receptor 3 (Mus musculus) (UniProt P33033); test: Agonist activity at mouse melanocortin receptor 3 expressed in HEK293 cells assessed as stimulation of cAMP accumulation at 100 uM incubated for 2 hrs by cAMP Alpha-screen assay relative to control; assay type: functional, cell-based
Chain of Melanocortin receptor 3 (Mus musculus) (P33033 whole entry): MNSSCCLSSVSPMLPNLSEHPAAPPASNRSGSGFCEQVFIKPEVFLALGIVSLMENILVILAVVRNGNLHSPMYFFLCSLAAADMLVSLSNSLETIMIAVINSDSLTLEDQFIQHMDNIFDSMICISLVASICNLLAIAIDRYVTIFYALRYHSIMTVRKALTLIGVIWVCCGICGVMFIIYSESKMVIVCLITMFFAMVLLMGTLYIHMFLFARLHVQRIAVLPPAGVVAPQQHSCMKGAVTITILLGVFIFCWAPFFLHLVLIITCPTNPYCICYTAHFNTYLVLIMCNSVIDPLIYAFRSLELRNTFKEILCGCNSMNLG

[3] = molecular target: Melanocortin receptor 4 (Mus musculus) (UniProt P56450); test: Agonist activity at mouse melanocortin receptor 4 expressed in HEK293 cells assessed as stimulation of cAMP accumulation at 100 uM incubated for 2 hrs by cAMP Alpha-screen assay relative to control; assay type: functional, cell-based
Chain of Melanocortin receptor 4 (Mus musculus) (P56450 whole entry): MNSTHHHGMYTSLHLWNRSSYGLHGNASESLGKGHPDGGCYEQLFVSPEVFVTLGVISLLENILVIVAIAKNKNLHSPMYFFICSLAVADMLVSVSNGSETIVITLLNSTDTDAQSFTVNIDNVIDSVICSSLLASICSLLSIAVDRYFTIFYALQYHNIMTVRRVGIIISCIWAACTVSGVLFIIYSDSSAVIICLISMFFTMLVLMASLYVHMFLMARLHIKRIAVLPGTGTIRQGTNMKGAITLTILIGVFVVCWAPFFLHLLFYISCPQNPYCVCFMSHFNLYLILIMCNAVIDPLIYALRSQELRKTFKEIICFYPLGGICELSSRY

[4] = molecular target: Melanocyte-stimulating hormone receptor (Mus musculus) (UniProt Q01727); test: Agonist activity at mouse melanocortin receptor 1 expressed in HEK293 cells assessed as stimulation of cAMP accumulation at 100 uM incubated for 2 hrs by cAMP Alpha-screen assay relative to control; assay type: functional, cell-based
Chain of Melanocyte-stimulating hormone receptor (Mus musculus) (Q01727 whole entry, looked up): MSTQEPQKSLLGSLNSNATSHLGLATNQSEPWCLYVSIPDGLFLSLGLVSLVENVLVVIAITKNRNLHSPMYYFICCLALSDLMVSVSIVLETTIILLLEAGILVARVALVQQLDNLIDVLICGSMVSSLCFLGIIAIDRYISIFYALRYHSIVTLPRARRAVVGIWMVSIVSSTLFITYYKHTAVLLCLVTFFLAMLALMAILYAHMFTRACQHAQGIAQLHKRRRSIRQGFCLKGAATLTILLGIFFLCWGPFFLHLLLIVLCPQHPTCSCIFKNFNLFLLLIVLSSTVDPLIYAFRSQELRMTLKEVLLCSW

Melanocortin receptor 5 [5] = molecular target: T2, Melanocortin receptor 5 (Mus musculus, UniProt P41149); test: Agonist activity at mouse melanocortin receptor 5 expressed in HEK293 cells assessed as stimulation of cAMP accumulation incubated for 2 hrs by cAMP Alpha-screen assay; assay type: functional, cell-based
T2 sequence (P41149 whole entry): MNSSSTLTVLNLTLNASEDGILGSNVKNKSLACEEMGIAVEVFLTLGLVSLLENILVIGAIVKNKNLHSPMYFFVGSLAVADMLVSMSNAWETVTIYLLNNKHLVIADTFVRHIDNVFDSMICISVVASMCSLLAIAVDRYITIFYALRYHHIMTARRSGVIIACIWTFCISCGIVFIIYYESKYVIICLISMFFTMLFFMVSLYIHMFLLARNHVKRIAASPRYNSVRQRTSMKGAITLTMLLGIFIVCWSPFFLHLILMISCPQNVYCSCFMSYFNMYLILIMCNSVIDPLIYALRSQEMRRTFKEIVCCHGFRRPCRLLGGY

[6] = molecular target: Melanocyte-stimulating hormone receptor (Mus musculus, UniProt Q01727); test: Displacement of [125I]-NDP-MSH from mouse melanocortin receptor 1 expressed in HEK293 cell mebranes incubated for 1 hr by automatic gamma counting method; assay type: cell-based
Chain of Melanocyte-stimulating hormone receptor (Q01727 whole entry): as the sequence (Q01727 whole entry, looked up) above
How it was run: (§2)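 Cells washed, lysed 10 min with 0.1 M NaOH/1% Triton X-100, then gamma-counted. Specific binding defined with unlabelled NDP-MSH and normalized to it. Duplicate wells, two experiments. IC50 by non-linear fit. Fold difference taken relative to the Asn-parent macrocycle control.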

[7] = molecular target: Melanocortin receptor 4 (Mus musculus) (UniProt P56450); test: Ratio of IC50 for MDE6-82-3c to IC50 for test compound for displacement of [125I]-NDP-MSH from mouse melanocortin receptor 4 expressed in HEK293 cell mebranes incubated for 1 hr by automatic gamma counting method; how it was run: as §2
Melanocortin receptor 4 [8] = molecular target: Melanocortin receptor 4 (Mus musculus, UniProt P56450); test: Agonist activity at mouse melanocortin receptor 4 expressed in HEK293 cells assessed as stimulation of cAMP accumulation incubated for 2 hrs by cAMP Alpha-screen assay; assay type: functional, cell-based
Chain of Melanocortin receptor 4 (Mus musculus, UniProt P56450) (P56450 whole entry): as the sequence (P56450 whole entry) above

Melanocortin receptor 3 [9] = molecular target: T3, Melanocortin receptor 3 (Mus musculus, UniProt P33033); test: Antagonist activity at mouse melanocortin receptor 3 expressed in HEK293 cells assessed as inhibition of NDP-MSH-induced cAMP accumulation incubated for 2 hrs by cAMP Alpha-screen assay based Schild analysis; assay type: functional, cell-based; conditions: read-out: pA2 (converted)
T3 sequence (P33033 whole entry): as the sequence (P33033 whole entry) above
How it was run: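 NDP-MSH (10−6 to 10−12) plus antagonist at 10,000, 5,000, 1,000 and 500 nM, 2 h dark at room temperature. AlphaScreen cAMP read after lysis/bead step 2 h. Schild pA2; duplicates, at least three independent experiments.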

Melanocortin receptor 3 [10] = molecular target: T3, Melanocortin receptor 3; test: Agonist activity at mouse melanocortin receptor 3 expressed in HEK293 cells assessed as stimulation of cAMP accumulation incubated for 2 hrs by cAMP Alpha-screen assay; assay type: functional, cell-based
Melanocortin receptor 3 [11] = molecular target: T3, Melanocortin receptor 3; test: Displacement of [125I]-NDP-MSH from mouse melanocortin receptor 3 expressed in HEK293 cell mebranes incubated for 1 hr by automatic gamma counting method; assay type: cell-based
Melanocortin receptor 4 [12] = molecular target: T1, Melanocortin receptor 4; test: Ratio of IC50 for MDE6-82-3c to IC50 for test compound for displacement of [125I]-NDP-MSH from human melanocortin receptor 4 expressed in HEK293 cell membranes incubated for 1 hr by automatic gamma counting method; how it was run: as §2
Melanocortin receptor 5 [13] = molecular target: T2, Melanocortin receptor 5; test: Displacement of [125I]-NDP-MSH from mouse melanocortin receptor 5 expressed in HEK293 cell mebranes incubated for 1 hr by automatic gamma counting method; assay type: cell-based
[14] = molecular target: Melanocortin receptor 5 (Mus musculus) (UniProt P41149); test: Inverse agonist activity at mouse melanocortin receptor 5 expressed in HEK293 cells assessed as inhibition of basal cAMP accumulation incubated for 2 hrs by cAMP Alpha-screen assay relative to control; assay type: functional, cell-based; conditions: concentration not given here; how it was run: as §1
Chain of Melanocortin receptor 5 (Mus musculus) (P41149 whole entry): as the sequence (P41149 whole entry) above

[15] = molecular target: Melanocortin receptor 5 (Mus musculus) (UniProt P41149); test: Inverse agonist activity at mouse melanocortin receptor 5 expressed in HEK293 cells assessed as inhibition of basal cAMP accumulation at 100 uM incubated for 2 hrs by cAMP Alpha-screen assay relative to control; assay type: functional, cell-based; how it was run: as §1
Melanocortin receptor 5 [16] = molecular target: T2, Melanocortin receptor 5; test: Antagonist activity at mouse melanocortin receptor 5 expressed in HEK293 cells assessed as inhibition of NDP-MSH-induced cAMP accumulation incubated for 2 hrs by cAMP Alpha-screen assay based Schild analysis; assay type: functional, cell-based; conditions: read-out: pA2 (converted)
[17] = molecular target: Melanocyte-stimulating hormone receptor (Mus musculus) (UniProt Q01727); test: Ratio of IC50 for MDE6-82-3c to IC50 for test compound for displacement of [125I]-NDP-MSH from mouse melanocortin receptor 1 expressed in HEK293 cell mebranes incubated for 1 hr by automatic gamma counting method; how it was run: as §2

Structure (SMILES) | Activity (Melanocortin receptor 4 [1]) | Activity [2] [%] | Activity [3] [%] | Activity [4] [%] | EC50 (Melanocortin receptor 5 [5]) [µM] | IC50 [6] [µM] | Ratio IC50 [7] | EC50 (Melanocortin receptor 4 [8]) [µM] | Kb (Melanocortin receptor 3 [9]) [µM] | EC50 (Melanocortin receptor 3 [10]) [µM] | IC50 (Melanocortin receptor 3 [11]) [µM] | Ratio IC50 (Melanocortin receptor 4 [12]) | IC50 (Melanocortin receptor 5 [13]) [µM] | inhibition [14] [%] | inhibition [15] [%] | Kb (Melanocortin receptor 5 [16]) [µM] | Ratio IC50 [17]
CC(C)[C@@H]1NC(=O)[C@H](CN)NC(=O)[C@H](Cc2ccccc2)NC(=O)[C@H](Cc2ccccc2)NC(=O)[C@H](CCCNC(=N)N)NC(=O)[C@@H]2CCCN2C(=O)[C@H]2CCCN2C(=O)[C@H](Cc2ccccc2)NC1=O | Active | 27 | 37 | 79 | > 100 |  |  |  |  |  |  |  |  |  |  |  | 
C[C@@H]1NC(=O)[C@H](CC(N)=O)NC(=O)[C@H](Cc2ccccc2)NC(=O)[C@H](Cc2ccccc2)NC(=O)[C@H](Cc2c[nH]cn2)NC(=O)[C@@H]2CCCN2C(=O)[C@H]2CCCN2C(=O)[C@H](Cc2ccccc2)NC1=O | Active |  |  | 23 | > 100 | > 100 | 300 | > 100 | > 10 | > 100 | > 100 | 300 | > 100 |  |  |  | 
C[C@@H]1NC(=O)[C@H](CC(N)=O)NC(=O)[C@H](Cc2ccccc2)NC(=O)[C@H](Cc2ccccc2)NC(=O)[C@H](CCCNC(=N)N)NC(=O)[C@@H]2CCCN2C(=O)[C@H]2CCCN2C(=O)[C@H](Cc2ccccc2)NC1=O |  |  |  |  |  |  |  |  |  |  |  |  |  | 10 |  |  | 
C[C@@H]1NC(=O)[C@H](CN)NC(=O)[C@H](Cc2ccccc2)NC(=O)[C@H](Cc2ccccc2)NC(=O)[C@H](CCCNC(=N)N)NC(=O)[C@@H]2CCCN2C(=O)[C@H]2CCCN2C(=O)[C@H](Cc2ccccc2)NC1=O | Active |  |  |  |  |  |  |  |  |  |  |  |  | 15 |  |  | 
C[C@@H]1NC(=O)[C@H](CC(N)=O)NC(=O)[C@H](Cc2ccccc2)NC(=O)[C@H](Cc2ccccc2)NC(=O)[C@H](CS)NC(=O)[C@@H]2CCCN2C(=O)[C@H]2CCCN2C(=O)[C@H](Cc2ccccc2)NC1=O (cyclo(PCFFNAF[dP])) | inactive |  |  | 46 |  |  | 90 | > 100 | > 10 | > 100 | > 100 | 300 | > 100 |  | 32 | > 10 | 3

From ChEMBL document CHEMBL4354837 (J Med Chem, 2020)
